Hits are enriched below; roughly 2.2% of the tested compounds scored in any of these assays.
Runt-SMMHC FRET = Runt domain-CBFb-SMMHC interaction inhibition. Q01196+Q13951. Cerulean-Runt/Venus-CBFb-SMMHC FRET ratio 530/480, 1 h. inhibition, % at 20 µM. 220,000 compounds, 0.74% hits. AID 1434;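 active = mean inhibition across duplicate retests at 20 µM reaching about 50%, limit read from the data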;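 note: 0% = DMSO wells and 100% = wells with excess untagged CBFb-SMMHC; inhibitors lower the FRET ratio by blocking Runt binding to CBFb-SMMHC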
Tb hexokinase = T. brucei hexokinase 1 inhibition; recombinant TbHK1, G6PDH-coupled NADH A340; inhibition, % at 10 µM; 220,000 compounds, 0.11% hits;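 active = inhibition of 50% or more in the single-dose primary screen; inactive = inhibition below 50%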
RanGTP-Impb inh = disruptors of Ran-importin-beta complex formation – biochemical, FRET, CFP-Ran, YFP-importin-beta, homogeneous, primary screen; 300,000 compounds, 1.1% hits; inhibition, % (concentration not given with the values); AID 2216; cell-free CFP-Ran/YFP-importin-beta FRET ratio;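 active = more than half of the replicate wells show a fall in the fluorescence ratio signal beyond about 16%, limit read from the data, passing the limit was not always enough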;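 note: 0% = DMSO wells and 100% = Ran loaded with GDP instead of GTP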
Hck-Nef inh = blocks Nef-activated human Hck kinase | Recombinant Hck-YEEI plus Nef, Z-Lyte FRET kinase assay | AID 463187 | 220,000 compounds, 0.68% hits | P08631 | inhibition, % at 20 µM;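 active = Hck-Nef kinase inhibition above about 50%, limit read from the data; inactive = inhibition below that limit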;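 note: 0% = DMSO with Hck plus Nef and 100% = Hck alone without Nef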
Target sequence (P08631 whole entry, looked up): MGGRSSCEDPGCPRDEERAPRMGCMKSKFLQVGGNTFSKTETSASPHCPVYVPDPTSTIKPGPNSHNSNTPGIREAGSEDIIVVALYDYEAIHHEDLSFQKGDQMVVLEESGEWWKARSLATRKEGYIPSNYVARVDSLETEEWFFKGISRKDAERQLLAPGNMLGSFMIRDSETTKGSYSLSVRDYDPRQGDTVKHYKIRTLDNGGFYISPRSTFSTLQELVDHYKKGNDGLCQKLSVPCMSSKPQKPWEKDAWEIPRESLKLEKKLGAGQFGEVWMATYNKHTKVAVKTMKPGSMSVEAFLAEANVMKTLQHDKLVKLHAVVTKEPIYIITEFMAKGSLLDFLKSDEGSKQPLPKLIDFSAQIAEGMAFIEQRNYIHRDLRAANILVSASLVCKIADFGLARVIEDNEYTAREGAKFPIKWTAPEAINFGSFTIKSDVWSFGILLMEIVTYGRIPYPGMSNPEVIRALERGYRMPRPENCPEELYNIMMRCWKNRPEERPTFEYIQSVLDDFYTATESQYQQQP
14-3-3 Bad inh = disrupts binding of bovine 14-3-3 zeta to phospho-Bad peptide; P63103; TR-FRET 14-3-3zeta/Dy647-pBad peptide displacement, 1 h; inhibition, % at 21.7 µM; 220,000 compounds, 0.71% hits; AID 781;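 active = inhibition above about 70%, limit read from the data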;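 note: 0% = full 14-3-3 plus peptide FRET controls and 100% = background without 14-3-3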
Runt-CBFb FRET = Runt domain-CBFb interaction inhibition | Cerulean-Runt/Venus-CBFb FRET ratio 530/480, 1 h | inhibition, % at 20 µM | AID 1496 | Q01196+Q13951 | 220,000 compounds, 0.46% hits;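 active = inhibition over about 50% at 20 µM in the single-dose screen, limit read from the data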;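 note: 0% = DMSO wells and 100% = excess unlabeled CBFb competitor control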
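Assay system: Cerulean-Runt domain fusion protein, energy donor; Signal: fluorescence energy transfer, 422 nm excitation, 530/480 nm emission; Timing: 1 h compound exposure, room temperature; Control set: unlabeled CBFb; Medium: Tris buffer pH 7.5 with salts and BSA; Compound: single test concentration of 20 µM, 1% DMSO final; Probe or stimulus: Venus-CBFb 100 nM.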
Hck-Nef confirm = Hck-Nef kinase inhibition, confirmation; Recombinant Hck-YEEI:Nef, Z-Lyte FRET kinase assay; calls only at 10 µM; shares compounds with Hck-Nef inh; 1,300 compounds, 28% hits; AID 463188;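 active = average inhibition of at least 50%, with Z-scores no higher than 3 in both the phospho-tyrosine peptide and fluorescence counterscreens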
The depositor's hits bear a star.

Results for Cc1ccc(Oc2ccc(-c3nc(N)nc(N)n3)cc2)cc1C ?
Runt-SMMHC FRET: -7.4; Tb hexokinase: 2.3; RanGTP-Impb inh: -1.6; Hck-Nef inh: 75.7*; 14-3-3 Bad inh: 10.6; Runt-CBFb FRET: -12.3; Hck-Nef confirm: inactive

What do the screens show for `O=C(c1nc2ccccn2c1CN1CCC(Cc2ccccc2)CC1)N1CCCC1`?
Runt-SMMHC FRET: -5.1; Tb hexokinase: -10.7; RanGTP-Impb inh: -4.6; Hck-Nef inh: -4.8; 14-3-3 Bad inh: 4.4; Runt-CBFb FRET: -0.1

How did NS(=O)(=O)c1ccc(NC(=O)/C=C/c2cn(-c3ccccc3)nc2-c2cccc(Cl)c2)cc1 do in these assays?
Runt-SMMHC FRET: -13.4; Tb hexokinase: -18.0; RanGTP-Impb inh: 4.1; Hck-Nef inh: 89.6*; 14-3-3 Bad inh: -10.7; Runt-CBFb FRET: -2.7; Hck-Nef confirm: inactive

What do the screens show for `COc1cccc(C(=O)Nc2cccc(NC(=O)c3cccs3)c2)c1`?
RanGTP-Impb inh: 1.8

How did COC(=O)c1ccccc1NC(=O)N1CCN(Cc2ccco2)CC1 do in these assays?
Runt-SMMHC FRET: 2.5; Tb hexokinase: -1.6; RanGTP-Impb inh: -2.4; Hck-Nef inh: 64.0*; 14-3-3 Bad inh: -5.5; Runt-CBFb FRET: 1.0; Hck-Nef confirm: inactive

What do the screens show for `CCc1nc(SCC(=O)Nc2ccc(N(C)C)cc2)c2ccccc2n1`?
Runt-SMMHC FRET: 3.6; Tb hexokinase: -12.4; RanGTP-Impb inh: -1.6; Hck-Nef inh: 25.0; 14-3-3 Bad inh: -4.1; Runt-CBFb FRET: 4.8

What do the screens show for `C#CCOCCOCCOCCNc1nc(N2CCN(C(=O)[C@H]([C@@H](C)O)n3cc(CCCCN)nn3)CC2)nc(N2CCN(C(=O)[C@H](Cc3ccc(O)cc3)n3cc(CCO)nn3)CC2)n1`?
Runt-SMMHC FRET: -9.4; Tb hexokinase: -7.0; RanGTP-Impb inh: 2.2; Hck-Nef inh: -6.9; 14-3-3 Bad inh: 40.3; Runt-CBFb FRET: -2.2

What do the screens show for `COc1ccc(NC(=O)CN2C(=O)/C(=C3\SC(=S)N(C4CCS(=O)(=O)C4)C3=O)c3ccccc32)cc1` (stereo not given)?
Runt-SMMHC FRET: 2.1; Tb hexokinase: 24.5; RanGTP-Impb inh: 1.9; Hck-Nef inh: 99.1*; 14-3-3 Bad inh: 59.7; Runt-CBFb FRET: 14.6; Hck-Nef confirm: active

What do the screens show for `O=C(O)c1ccccc1/C=N/NC(=O)c1cc(-c2ccco2)nc2ccccc12`?
Runt-SMMHC FRET: 19.3; Tb hexokinase: -4.4; RanGTP-Impb inh: -6.9; Hck-Nef inh: 71.3*; 14-3-3 Bad inh: 69.7; Runt-CBFb FRET: 14.1; Hck-Nef confirm: active

How did C/C(=C\C(=O)c1sccc1Cl)N(C)C do in these assays?
Runt-SMMHC FRET: -6.1; Tb hexokinase: -27.1; RanGTP-Impb inh: -4.2; Hck-Nef inh: 6.7; 14-3-3 Bad inh: -8.1; Runt-CBFb FRET: 1.0

What do the screens show for `CNC(=O)CSc1nc2[nH]ncc2c(=O)[nH]1`?
Runt-SMMHC FRET: -0.8; Tb hexokinase: 3.4; RanGTP-Impb inh: -0.5; Hck-Nef inh: 8.8; 14-3-3 Bad inh: 15.8; Runt-CBFb FRET: 1.7

What do the screens show for `CC[C@H](C)NC(=O)CCCCCn1c(=S)[nH]c2c([nH]c3ccc(OC)cc32)c1=O`?
Runt-SMMHC FRET: -0.4; Tb hexokinase: 7.4; RanGTP-Impb inh: -0.7; Hck-Nef inh: 51.6*; 14-3-3 Bad inh: 6.1; Runt-CBFb FRET: -2.0; Hck-Nef confirm: inactive

Results for CNC(=S)Nc1ccc(C23CC4CC(CC(C4)C2)C3)cc1 ?
Runt-SMMHC FRET: -1.2; Tb hexokinase: 5.0; RanGTP-Impb inh: 0.0; Hck-Nef inh: -0.2; 14-3-3 Bad inh: 13.7; Runt-CBFb FRET: 1.6

How did COc1cc(/C=C(/NC(=O)c2ccccc2)C(=O)N2CCOCC2)c([N+](=O)[O-])cc1OC do in these assays?
RanGTP-Impb inh: -2.4

High-throughput results from PubChem BioAssay.
